# Tests used:
# [1] = target: T1, Prostaglandin E2 receptor EP4 subtype (Homo sapiens, UniProt P35408); test: Antagonist activity at human EP4 receptor expressed in HEK293 cells assessed as inhibition of PGE2-induced cAMP accumulation by scintillation proximity assay in presence of 10% human serum; type: functional, cell-based
# Procedure, shortened: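 Functional EP4 assay in the same HEK 293(EBNA) clonal line overexpressing human EP4; inhibition of PGE2-induced cAMP accumulation, run in presence of 10% human serum to gauge serum protein binding; IC50 values are means of at least three experiments.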
# [2] = species on record: Rattus norvegicus; test: Analgesic activity against complete Freund's adjuvant-induced Sprague-Dawley rat inflammatory pain assessed as inhibition of chronic paw swelling; type: functional
# Procedure, shortened: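 Adjuvant-induced arthritis in rats: CFA injected into primary paw on day 0; oral dosing in 0.5% methocel once daily for 9 days starting day 9; secondary paw swelling measured; plasma levels taken 24 h after final dose; n = 7/group; 1-way ANOVA/Dunnett's vs vehicle.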
# [3] = Volume of distribution at steady state in Beagle dog at 5 mg/kg, po and 1 mg/kg, iv; type: ADME, organism-based, Canis lupus familiaris; conditions: in vivo, read-out: Vdss
# Procedure, shortened: (§1)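 Overnight-fasted animals dosed po in 0.5% methocel or iv in 60% PEG 200; plasma from serial blood samples stored at -10 °C, protein-precipitated with equal volume acetonitrile/0.1% formic acid, analysed by LC/MS/MS with internal standard against spiked blank-plasma standards; Cmax from po data, half-life from iv data.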
# [4] = test system: Cynomolgus monkey; test: Volume of distribution at steady state in cynomolgus monkey at 5 mg/kg, po and 1 mg/kg, iv; type: ADME, organism-based, Macaca fascicularis; conditions: in vivo; procedure, shortened: as §1
# [5] = target: T2, Prostaglandin E2 receptor EP1 subtype (Homo sapiens, UniProt P34995); test: Displacement of [3H]PGE2 from human EP1 receptor expressed in HEK293-EBNA cells by scintillation counting; type: cell-based
# T2 sequence (P34995 whole entry): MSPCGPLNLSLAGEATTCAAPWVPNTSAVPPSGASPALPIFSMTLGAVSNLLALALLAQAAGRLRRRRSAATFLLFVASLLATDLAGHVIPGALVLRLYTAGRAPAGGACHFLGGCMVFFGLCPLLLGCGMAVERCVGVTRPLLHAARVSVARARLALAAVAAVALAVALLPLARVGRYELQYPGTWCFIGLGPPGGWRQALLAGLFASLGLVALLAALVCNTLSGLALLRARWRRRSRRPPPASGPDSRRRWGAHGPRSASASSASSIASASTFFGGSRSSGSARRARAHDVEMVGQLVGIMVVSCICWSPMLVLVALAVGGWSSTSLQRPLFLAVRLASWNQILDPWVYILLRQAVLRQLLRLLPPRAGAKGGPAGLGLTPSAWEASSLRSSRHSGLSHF
# Procedure, shortened: (§2)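 Radioligand binding on membranes from HEK 293(EBNA) clonal lines overexpressing each prostanoid receptor, using the respective 3H-prostaglandin or thromboxane ligand; EP4 binding also run with 10% human serum; Ki as means of at least three experiments (rEP2, rEP3 n = 1).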
# [6] = target: Prostacyclin receptor (Homo sapiens, UniProt P43119); test: Displacement of [3H]iloprost from human IP receptor expressed in HEK293-EBNA cells by scintillation counting; type: cell-based; procedure, shortened: as §2
# Prostacyclin receptor, sequence (P43119 whole entry): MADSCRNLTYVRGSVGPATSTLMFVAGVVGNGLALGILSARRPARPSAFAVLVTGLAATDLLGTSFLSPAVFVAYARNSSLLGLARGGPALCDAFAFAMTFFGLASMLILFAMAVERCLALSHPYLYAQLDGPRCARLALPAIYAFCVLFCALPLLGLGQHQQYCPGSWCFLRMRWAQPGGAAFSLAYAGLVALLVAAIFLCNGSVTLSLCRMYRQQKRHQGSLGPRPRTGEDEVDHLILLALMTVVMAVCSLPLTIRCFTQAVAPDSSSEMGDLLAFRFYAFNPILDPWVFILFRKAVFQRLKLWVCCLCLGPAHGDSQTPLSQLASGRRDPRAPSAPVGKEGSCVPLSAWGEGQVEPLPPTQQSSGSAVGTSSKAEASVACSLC
# [7] = Oral bioavailability in C57BL/6 mouse at 20 mg/kg; type: ADME, organism-based; conditions: in vivo; procedure, shortened: as §1
# [8] = Volume of distribution at steady state in Sprague-Dawley rat at 20 mg/kg, po and 5 mg/kg, iv; type: ADME, organism-based; conditions: in vivo, read-out: Vdss; procedure, shortened: as §1
# [9] = target: T1, Prostaglandin E2 receptor EP4 subtype; test: Displacement of [3H]PGE2 from human EP4 receptor expressed in HEK293-EBNA cells by scintillation counting; type: cell-based; procedure, shortened: as §2
# [10] = target: T1, Prostaglandin E2 receptor EP4 subtype; test: Displacement of [3H]PGE2 from human EP4 receptor expressed in HEK293-EBNA cells by scintillation counting in presence of 10% human serum; type: cell-based
# Procedure, shortened: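 Radioligand binding on membranes from HEK 293(EBNA) clonal cells overexpressing human EP4, [3H]PGE2 as tracer, run with 10% human serum added to assess serum protein binding; Ki values are means of at least three experiments.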
# [11] = target: T1, Prostaglandin E2 receptor EP4 subtype; test: Antagonist activity at human EP4 receptor expressed in HEK293 cells assessed as inhibition of PGE2-induced cAMP accumulation by scintillation proximity assay; type: functional, cell-based
# Procedure, shortened: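 HEK 293 cells; inhibition of PGE2-induced cAMP accumulation measured, with and without 10% human serum; means of at least three experiments.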
# [12] = test system: Rattus norvegicus; test: Analgesic activity in po dosed Sprague-Dawley rat assessed as inhibition of carrageenan-induced mechanical hyperalgesia relative to control; type: functional
# Procedure, shortened: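 SD rats given subplantar carrageenan; compound dosed orally as a single dose; mechanical hyperalgesia read at 3 h post carrageenan, 1 h post dose; inhibition expressed vs vehicle control; n = 10-20/group; 1-way ANOVA/Dunnett's.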
# [13] = target: T3, Thromboxane A2 receptor (Homo sapiens, UniProt P21731); test: Displacement of [3H]SQ29548 from human TP receptor expressed in HEK293-EBNA cells by scintillation counting; type: cell-based; procedure, shortened: as §2
# T3 sequence (P21731 whole entry): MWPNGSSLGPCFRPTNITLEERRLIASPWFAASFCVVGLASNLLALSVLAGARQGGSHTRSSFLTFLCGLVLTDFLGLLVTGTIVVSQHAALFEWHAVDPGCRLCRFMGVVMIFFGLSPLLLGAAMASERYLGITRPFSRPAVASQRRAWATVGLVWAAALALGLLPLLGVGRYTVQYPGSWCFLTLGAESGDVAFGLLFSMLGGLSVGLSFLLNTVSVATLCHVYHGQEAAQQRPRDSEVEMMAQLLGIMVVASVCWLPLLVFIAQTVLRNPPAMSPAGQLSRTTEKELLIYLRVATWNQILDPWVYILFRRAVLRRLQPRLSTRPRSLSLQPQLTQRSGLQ
# [14] = Oral bioavailability in cynomolgus monkey at 5 mg/kg; type: ADME, organism-based, Macaca fascicularis; conditions: in vivo; procedure, shortened: as §1
# [15] = target: T4, Prostaglandin D2 receptor 2 (Homo sapiens, UniProt Q9Y5Y4); test: Displacement of [3H]PGD2 from human DP2 receptor expressed in HEK293-EBNA cells by scintillation counting; type: cell-based; procedure, shortened: as §2
# T4 sequence (Q9Y5Y4 whole entry): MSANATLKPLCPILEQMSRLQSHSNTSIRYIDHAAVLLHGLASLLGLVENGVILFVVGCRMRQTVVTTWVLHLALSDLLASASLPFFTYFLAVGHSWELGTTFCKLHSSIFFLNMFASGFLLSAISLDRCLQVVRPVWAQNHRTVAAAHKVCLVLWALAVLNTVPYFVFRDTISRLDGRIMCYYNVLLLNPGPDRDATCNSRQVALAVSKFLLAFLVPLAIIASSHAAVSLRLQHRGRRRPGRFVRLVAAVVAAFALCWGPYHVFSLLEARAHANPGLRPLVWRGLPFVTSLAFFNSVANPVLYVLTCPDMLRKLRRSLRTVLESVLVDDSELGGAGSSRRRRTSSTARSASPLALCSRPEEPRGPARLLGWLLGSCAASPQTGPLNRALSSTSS
# [16] = target: Prostaglandin E2 receptor EP4 subtype (Rattus norvegicus, UniProt P43114); test: Displacement of [3H]PGE2 from rat EP4 receptor expressed in HEK293-EBNA cells by scintillation counting; type: cell-based; procedure, shortened: as §2
# Prostaglandin E2 receptor EP4 subtype (Rattus norvegicus, UniProt P43114), sequence (P43114 whole entry): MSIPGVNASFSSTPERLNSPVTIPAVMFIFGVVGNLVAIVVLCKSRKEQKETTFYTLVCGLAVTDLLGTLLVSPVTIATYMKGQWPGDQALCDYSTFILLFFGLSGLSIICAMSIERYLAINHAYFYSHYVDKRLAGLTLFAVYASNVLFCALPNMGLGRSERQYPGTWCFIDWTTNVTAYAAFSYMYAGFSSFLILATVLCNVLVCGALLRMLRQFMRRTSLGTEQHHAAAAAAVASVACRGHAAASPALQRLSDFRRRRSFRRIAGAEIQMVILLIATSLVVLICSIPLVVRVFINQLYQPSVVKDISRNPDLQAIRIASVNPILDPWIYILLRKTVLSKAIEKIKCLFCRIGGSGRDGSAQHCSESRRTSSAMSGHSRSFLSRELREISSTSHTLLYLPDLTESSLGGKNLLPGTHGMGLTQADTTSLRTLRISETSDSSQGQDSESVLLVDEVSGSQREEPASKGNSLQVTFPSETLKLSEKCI
# T1 sequence (P35408 whole entry): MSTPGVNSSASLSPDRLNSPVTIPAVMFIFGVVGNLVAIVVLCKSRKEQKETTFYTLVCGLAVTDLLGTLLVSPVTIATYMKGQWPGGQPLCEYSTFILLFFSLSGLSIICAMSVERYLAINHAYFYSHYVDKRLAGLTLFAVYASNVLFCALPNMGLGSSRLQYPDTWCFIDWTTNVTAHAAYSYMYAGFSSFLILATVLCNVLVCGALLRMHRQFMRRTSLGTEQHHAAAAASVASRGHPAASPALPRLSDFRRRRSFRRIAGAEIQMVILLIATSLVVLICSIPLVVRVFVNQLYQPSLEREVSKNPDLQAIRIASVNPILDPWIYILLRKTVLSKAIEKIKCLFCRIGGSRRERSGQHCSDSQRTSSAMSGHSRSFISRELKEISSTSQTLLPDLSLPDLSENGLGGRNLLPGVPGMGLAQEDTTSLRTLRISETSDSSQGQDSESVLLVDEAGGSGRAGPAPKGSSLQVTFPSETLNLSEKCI
structure (smiles),measurement,setting,value
Cc1sc(C)c(C(=O)NC2(c3ccc(C(=O)O)cc3)CC2)c1Cc1ccc(C(F)(F)F)cc1,IC50,[1],2.9 nM
same,Activity,[2],Dose-dependent effect
same,ED50,[2],0.02 mg/kg
same,Vd,[3],0.91 L/kg
same,Vdss,[4],7.9 L/kg
same,Ki,[5],> 5600 nM
same,Ki,[6],> 22000 nM
same,bioavailability,[7],21%
same,Vd,[8],2.6 L/kg
same,Ki,[9],0.56 nM
same,Ki,[10],0.97 nM
same,IC50,[11],2.5 nM
same,inhibition (INH),[12],60%
same,Ki,[13],> 6800 nM
same,bioavailability,[14],18%
same,Ki,[15],> 21000 nM
same,Ki,[16],0.7 nM
